According to ChEMBL document CHEMBL2407075, “Sulphonamido-quinoxalines: search for anticancer agent” (Eur J Med Chem, 2013):

Tests used:
HCT-116 = experiment: Growth inhibition of human HCT116 cells at 10 uM after 48 hrs by sulforhodamine B assay; type: functional; settings: HCT-116, 48 h, read-out: GI
Outline: (§1)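 NCI-60 one-dose primary screen at a single 10 µM concentration. Cells in RPMI 1640 with 5% FBS, preincubated 24 h at 37 °C, 5% CO2. Drug exposure 48 h, then TCA fixation, SRB staining and absorbance at 515 nm. Percent growth calculated against time-zero and untreated control wells, then converted to percent growth inhibition.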

786-0 = experiment: Growth inhibition of human 786-0 cells at 10 uM after 48 hrs by sulforhodamine B assay; type: functional; settings: 786-0, 48 h, read-out: GI
Outline: (§2)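 Single-dose NCI-60 prescreen at 10 µM for 48 h at 37 °C and 5% CO2, using cells grown in RPMI 1640 with 5% FBS and 2 mM glutamine. Protein was measured by SRB after TCA fixation: 10% final for adherent lines, 16% for suspension lines. Absorbance was read at 515 nm. Percent growth inhibition was obtained by subtracting percent growth from 100.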

PC-3 = experiment: Growth inhibition of human PC3 cells at 10 uM after 48 hrs by sulforhodamine B assay; type: functional; settings: PC-3, 48 h, read-out: GI
Outline: (§3)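 Single-dose screen at 10 µM across the NCI 60 panel. Cells in RPMI 1640 with 5% FBS and 2 mM L-glutamine, plated at 5000–40,000/well and preincubated 24 h at 37 °C, 5% CO2. Drug in DMSO, 48 h exposure. Fixed with TCA, stained with SRB, A515 read. Percent growth is taken relative to untreated control, and inhibition is 100 minus growth.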

SK-MEL-5 = experiment: Growth inhibition of human SK-MEL-5 cells at 10 uM after 48 hrs by sulforhodamine B assay; type: functional; settings: SK-MEL-5, 48 h, read-out: GI; outline: as §3
OVCAR-8 = experiment: Growth inhibition of human OVCAR8 cells at 10 uM after 48 hrs by sulforhodamine B assay; type: functional; settings: OVCAR-8, 48 h, read-out: GI; outline: as §3
NCI-H322M = experiment: Growth inhibition of human NCI-H322M cells at 10 uM after 48 hrs by sulforhodamine B assay; type: functional; settings: read-out: GI; outline: as §3
Malme-3M = experiment: Growth inhibition of human MALME-3M cells at 10 uM after 48 hrs by sulforhodamine B assay; type: functional; settings: read-out: GI; outline: as §3
[1] = Oral bioavailability in human; type: ADME, organism-based; settings: in silico prediction
A498 = experiment: Growth inhibition of human A498 cells at 10 uM after 48 hrs by sulforhodamine B assay; type: functional; settings: A498, 48 h, read-out: GI; outline: as §2
[2] = Growth inhibition of human Hs 578T cells at 10 uM after 48 hrs by sulforhodamine B assay; type: functional; settings: read-out: GI; outline: as §1
[3] = Growth inhibition of human HCC2998 cells at 10 uM after 48 hrs by sulforhodamine B assay; type: functional; settings: HCC 2998, 48 h, read-out: GI; outline: as §1
SNB-19 = experiment: Growth inhibition of human SNB19 cells at 10 uM after 48 hrs by sulforhodamine B assay; type: functional; settings: SNB-19, 48 h, read-out: GI; outline: as §3
SF-539 = experiment: Growth inhibition of human SF539 cells at 10 uM after 48 hrs by sulforhodamine B assay; type: functional; settings: SF-539, 48 h, read-out: GI; outline: as §3
UO-31 = experiment: Growth inhibition of human UO31 cells at 10 uM after 48 hrs by sulforhodamine B assay; type: functional; settings: UO-31, 48 h, read-out: GI; outline: as §3
SR = experiment: Growth inhibition of human SR cells at 10 uM after 48 hrs by sulforhodamine B assay; type: functional; settings: read-out: GI; outline: as §3
UACC-257 = experiment: Growth inhibition of human UACC257 cells at 10 uM after 48 hrs by sulforhodamine B assay; type: functional; settings: UACC-257, 48 h, read-out: GI; outline: as §3
HOP-62 = experiment: Growth inhibition of human HOP62 cells at 10 uM after 48 hrs by sulforhodamine B assay; type: functional; settings: HOP-62, 48 h, read-out: GI; outline: as §1
MOLT-4 = experiment: Growth inhibition of human MOLT4 cells at 10 uM after 48 hrs by sulforhodamine B assay; type: functional; settings: MOLT-4, 48 h, read-out: GI; outline: as §3
SK-OV-3 = experiment: Growth inhibition of human SKOV3 cells at 10 uM after 48 hrs by sulforhodamine B assay; type: functional; settings: SK-OV-3, 48 h, read-out: GI; outline: as §3
UACC-62 = experiment: Growth inhibition of human UACC62 cells at 10 uM after 48 hrs by sulforhodamine B assay; type: functional; settings: UACC-62, 48 h, read-out: GI; outline: as §3
DU-145 = experiment: Growth inhibition of human DU145 cells at 10 uM after 48 hrs by sulforhodamine B assay; type: functional; settings: DU-145, 48 h, read-out: GI; outline: as §2
OVCAR-3 = experiment: Growth inhibition of human OVCAR3 cells at 10 uM after 48 hrs by sulforhodamine B assay; type: functional; settings: OVCAR-3, 48 h, read-out: GI; outline: as §3
OVCAR-4 = experiment: Growth inhibition of human OVCAR4 cells at 10 uM after 48 hrs by sulforhodamine B assay; type: functional; settings: OVCAR-4, 48 h, read-out: GI; outline: as §3
SN12C = experiment: Growth inhibition of human SN12C cells at 10 uM after 48 hrs by sulforhodamine B assay; type: functional; settings: read-out: GI; outline: as §3
MDA-MB-435 = experiment: Growth inhibition of human MDA-MB-435 cells at 10 uM after 48 hrs by sulforhodamine B assay; type: functional; settings: MDA-MB-435, 48 h, read-out: GI; outline: as §3
K562 = experiment: Growth inhibition of human K562 cells at 10 uM after 48 hrs by sulforhodamine B assay; type: functional; settings: K562, 48 h, read-out: GI; outline: as §3
OVCAR-5 = experiment: Growth inhibition of human OVCAR5 cells at 10 uM after 48 hrs by sulforhodamine B assay; type: functional; settings: OVCAR-5, 48 h, read-out: GI; outline: as §3
ACHN = experiment: Growth inhibition of human ACHN cells at 10 uM after 48 hrs by sulforhodamine B assay; type: functional; settings: read-out: GI; outline: as §2
NCI-H23 = experiment: Growth inhibition of human NCI-H23 cells at 10 uM after 48 hrs by sulforhodamine B assay; type: functional; settings: NCI-H23, 48 h, read-out: GI; outline: as §3
LOX IMVI = experiment: Growth inhibition of human LOXIMVI cells at 10 uM after 48 hrs by sulforhodamine B assay; type: functional; settings: read-out: GI; outline: as §3
TK-10 = experiment: Growth inhibition of human TK10 cells at 10 uM after 48 hrs by sulforhodamine B assay; type: functional; settings: TK-10, 48 h, read-out: GI; outline: as §3
HT-29 = experiment: Growth inhibition of human HT-29 cells at 10 uM after 48 hrs by sulforhodamine B assay; type: functional; settings: HT-29, 48 h, read-out: GI; outline: as §1
MDA-MB-468 = experiment: Growth inhibition of human MDA-MB-468 cells at 10 uM after 48 hrs by sulforhodamine B assay; type: functional; settings: MDA-MB-468, 48 h, read-out: GI; outline: as §3
RXF 393 = experiment: Growth inhibition of human RXF393 cells at 10 uM after 48 hrs by sulforhodamine B assay; type: functional; settings: RXF 393, 48 h, read-out: GI; outline: as §3
U-251 = experiment: Growth inhibition of human U251 cells at 10 uM after 48 hrs by sulforhodamine B assay; type: functional; settings: U-251, 48 h, read-out: GI; outline: as §3

Row | Structure (SMILES) | inhibition of growth at 10 µM (HCT-116) | inhibition of growth at 10 µM (786-0) | inhibition of growth at 10 µM (PC-3) | inhibition of growth at 10 µM (SK-MEL-5) | inhibition of growth at 10 µM (OVCAR-8) | inhibition of growth at 10 µM (NCI-H322M) | inhibition of growth at 10 µM (Malme-3M) | bioavailability [1] | inhibition of growth at 10 µM (A498) | inhibition of growth at 10 µM [2] | inhibition of growth at 10 µM [3] | inhibition of growth at 10 µM (SNB-19) | inhibition of growth at 10 µM (SF-539) | inhibition of growth at 10 µM (UO-31) | inhibition of growth at 10 µM (SR) | inhibition of growth at 10 µM (UACC-257) | inhibition of growth at 10 µM (HOP-62) | inhibition of growth at 10 µM (MOLT-4) | inhibition of growth at 10 µM (SK-OV-3) | inhibition of growth at 10 µM (UACC-62) | other results
1 | COc1ccccc1NS(=O)(=O)c1ccc2nc(-c3ccccc3)c(-c3ccccc3)nc2c1 | 55.7% | 41.5% | 52.8% | 61.4% | 24.1% | 23.2% | 1.87% | 100% | 42.8% | 33.2% | 19.9% | 41.9% | 24.7% | 22.8% | 81.9% | 18.9% | 2.12% | 56.9% | 18.6% | 23.4% | inhibition of growth at 10 µM (DU-145): 18.9%; inhibition of growth at 10 µM (OVCAR-3): 13.5%; inhibition of growth at 10 µM (OVCAR-4): 30%; inhibition of growth at 10 µM (SN12C): 32.6%; inhibition of growth at 10 µM (MDA-MB-435): 22.5%; inhibition of growth at 10 µM (K562): 45.5%; inhibition of growth at 10 µM (OVCAR-5): 12.7%; inhibition of growth at 10 µM (ACHN): 13.1%; inhibition of growth at 10 µM (NCI-H23): 23%; inhibition of growth at 10 µM (LOX IMVI): 23.3%; inhibition of growth at 10 µM (TK-10): 1.26%; inhibition of growth at 10 µM (HT-29): 63.9%; inhibition of growth at 10 µM (MDA-MB-468): 56.8%; inhibition of growth at 10 µM (RXF 393): 70.7%
2 | NC(=S)NNS(=O)(=O)c1ccc2nc(-c3ccccc3)c(-c3ccccc3)nc2c1 | 17.8% | 2.34% | 34.6% | 39.1% | 5.83% | 2.92% | 2.94% | 81.4% | 26.8% | 6.63% | 8.92% | 14.8% | 21.7% | 13.7% | 50% | 8.83% | 38.7% | 28.1% | 5.98% | 24.3% | inhibition of growth at 10 µM (U-251): 26.8%; inhibition of growth at 10 µM (DU-145): 2.73%; inhibition of growth at 10 µM (OVCAR-3): 1.84%; inhibition of growth at 10 µM (OVCAR-4): 16.5%; inhibition of growth at 10 µM (SN12C): 6.98%; inhibition of growth at 10 µM (MDA-MB-435): 11.1%; inhibition of growth at 10 µM (K562): 34.8%; inhibition of growth at 10 µM (OVCAR-5): 4.85%; inhibition of growth at 10 µM (ACHN): 1.83%; inhibition of growth at 10 µM (NCI-H23): 11.6%; inhibition of growth at 10 µM (LOX IMVI): 11.2%; inhibition of growth at 10 µM (TK-10): 2.74%; inhibition of growth at 10 µM (HT-29): 30.8%; inhibition of growth at 10 µM (MDA-MB-468): 30.8%; inhibition of growth at 10 µM (RXF 393): 29.2%
3 | CC(=S)NS(=O)(=O)c1ccc2nc(-c3ccccc3)c(-c3ccccc3)nc2c1 | 14.5% | 2.83% | 33.9% | 28.9% | 3.93% | 17.8% | 2.85% | 94.7% | 22.7% | 20.8% | 6.23% | 2.12% | 3.29% | 10.6% | 41% | 2.23% | 2.84% | 20.5% | 4.85% | 20.7% | inhibition of growth at 10 µM (U-251): 10.3%; inhibition of growth at 10 µM (DU-145): 2.63%; inhibition of growth at 10 µM (OVCAR-3): 1.94%; inhibition of growth at 10 µM (OVCAR-4): 13.4%; inhibition of growth at 10 µM (SN12C): 2.83%; inhibition of growth at 10 µM (MDA-MB-435): 4.73%; inhibition of growth at 10 µM (K562): 26.8%; inhibition of growth at 10 µM (OVCAR-5): 2.84%; inhibition of growth at 10 µM (ACHN): 16.6%; inhibition of growth at 10 µM (NCI-H23): 11.7%; inhibition of growth at 10 µM (LOX IMVI): 12.2%; inhibition of growth at 10 µM (TK-10): 6.93%; inhibition of growth at 10 µM (HT-29): 21.5%; inhibition of growth at 10 µM (MDA-MB-468): 23.7%; inhibition of growth at 10 µM (RXF 393): 14.5%
